Measured values from different studies.
Protocols differ between the studies behind these lines.
Target: Serine/threonine-protein kinase PAK 4 (PAK4, Homo sapiens, UniProt O96013)

SMILES | observed | mode | technique | concentration | endpoint | value
CCc1ccccc1C(=O)Nc1n[nH]c2c(C)c(F)c(C3C(C#N)=C(C)N(C)C(C)=C3C#N)cc12 | cell-free assay | – | competition with immobilised ligand | 1 µM | remaining binding | 100%
COc1cc(-c2cc(-c3ccc(N4CCNCC4)cc3)cnc2C)cc(OC)c1OC | enzyme activity | inhibitor | – | 1 µM | inhibition | 4%
O=C(Nc1cnn(-c2csc(C(=O)NC3COC3)c2)c1)Nc1c(F)cccc1Cl | enzyme activity | inhibitor | – | 5 µM | remaining activity | 107%
CCN(CC)CCNC(=O)c1c(C)[nH]c(/C=C2\C(=O)Nc3ccc(F)cc32)c1C | enzyme activity | inhibitor | – | 10 µM | inhibition | 55%
Nc1cnc(N2CCc3cc(S(=O)(=O)Nc4c(F)cc(Cl)cc4F)cc(N4CCCC4=O)c32)nc1 | cell-free assay | – | competition with immobilised ligand | 1 µM | remaining binding | 89%
CCN(CC)CCNC(=O)c1c(C)[nH]c(/C=C2\C(=O)Nc3ccc(F)cc32)c1C | enzyme activity | inhibitor | – | 1 µM | remaining activity | 82%
Cc1ccc(Nc2nccc(N(C)c3ccc4c(C)n(C)nc4c3)n2)cc1S(N)(=O)=O | enzyme activity | inhibitor | – | 0.3 µM | inhibition | -17%
Oc1ccc(-c2nc(-c3ccncc3)c(-c3ccc(F)cc3)[nH]2)cc1 | cell-free assay | – | – | 0.5 µM | remaining signal | 98.6%
FC(F)(F)Oc1cccc(-c2cnc3ccc(-c4ccncc4)nn23)c1 | enzyme activity | inhibitor | radiometric | 1 µM | activity vs control | 81%
CSc1cccnc1N1CCN(Cc2nc3ccccc3[nH]2)CC1 | cell-free assay | – | competition with immobilised ligand | 1 µM | remaining binding | 100%
C=CC(=O)Nc1cc(Nc2nccc(Nc3cc(Cl)c(F)cc3C(C)(C)O)n2)c(OC)cc1N1CC[C@@H](N(C)C)C1 | enzyme activity | inhibitor | – | 1 µM | inhibition | 5%
CC(C)(C)c1nc(-c2cccc(NS(=O)(=O)c3c(F)cccc3F)c2F)c(-c2ccnc(N)n2)s1 | enzyme activity | inhibitor | radiometric | 1 µM | remaining activity | 68%
Cc1ccc(C(=O)Nc2ccc(CN3CCN(C)CC3)c(C(F)(F)F)c2)cc1C#Cc1cnc2cccnn12 | enzyme activity | inhibitor | – | 23.5 nM | remaining activity | 91%
COc1cc(-c2cn(C3CCc4c(F)cccc4N(CC(F)(F)F)C3=O)nn2)ccc1-n1cnc(C)c1 (stereo not shown) | cell-free assay | – | competition with immobilised ligand | 1 µM | remaining binding | 99%
CC/C(=N\NC(=O)NCc1cccc(O)c1)c1ccc(O)c(C)c1O | enzyme activity | inhibitor | – | 0.1 µM | inhibition | 10.6%
CS(=O)(=O)Nc1cccc(-c2csc(NC(=O)CSc3nc4nccnc4c(=O)n3CCc3ccccc3)n2)c1 | enzyme activity | inhibitor | – | 10 µM | inhibition | 4%
CSc1nc(C)c(-c2ccnc(Nc3ccc(N4CCOCC4)cc3)c2)[nH]1 | enzyme activity | inhibitor | – | 10 µM | inhibition | -3.9%

SMILES | observed | mode | technique | concentration | endpoint | value
Cc1cnc(NC2CCOCC2)nc1-n1cnc(C(=O)NC(CN)c2cc(F)cc(Cl)c2)c1 (stereo not shown) | enzyme activity | inhibitor | radiometric | 1 µM | remaining activity | 96%
NS(=O)(=O)c1cc(NC(=O)C2(c3ccccc3Cl)CC2)ccc1Oc1cccc(Cl)c1 | cell-free assay | – | competition with immobilised ligand | 1 µM | remaining binding | 74%
CNC(=O)c1cc(Oc2ccc(NC(=O)Nc3ccc(Cl)c(C(F)(F)F)c3)cc2)ccn1 | enzyme activity | inhibitor | – | 10 µM | inhibition | -9%
Cn1c(=O)n(-c2ccc(C(C)(C)C#N)cc2)c2c3cc(-c4cnc5ccccc5c4)ccc3ncc21 | enzyme activity | inhibitor | – | 10 µM | remaining activity | 87%
CCCS(=O)(=O)Nc1ccc(F)c(C(=O)c2c[nH]c3ncc(-c4ccc(Cl)cc4)cc23)c1F | enzyme activity | inhibitor | – | 1 µM | inhibition | < 10%
Nc1nc(NC2CCCCC2)sc1C(=O)c1ccccc1 | enzyme activity | inhibitor | – | 10 µM | remaining activity | 88%
N#CCCc1ccc2c(c1)-c1[nH]c3ccc([N+](=O)[O-])cc3c1CC(=O)N2 | cell-free assay | – | – | 0.5 µM | remaining signal | 86.4%
Cc1c(NC(=O)c2cc(C(N)=O)nc3cc(F)ccc23)c(C(F)(F)F)nn1Cc1ccc(C(C)(C)C)cc1 | cell-free assay | – | competition with immobilised ligand | 1 µM | remaining binding | 100%
O=C1NC(=O)c2cc(Nc3ccc(F)cc3)c(Nc3ccc(F)cc3)cc21 | cell-free assay | – | – | 0.5 µM | remaining signal | 95.1%
O=C1NC(c2ccccn2)Sc2ccccc21 (stereo not shown) | cell-free assay | – | competition with immobilised ligand | 1 µM | remaining binding | 84%
CCN(CC)c1ccc(C2=NNC(=O)CC2C)cc1[N+](=O)[O-] (stereo not shown) | enzyme activity | inhibitor | – | 10 µM | remaining activity | 98%
Cc1ccc(NC(=O)c2ccc(C)c(C(F)(F)F)c2)cc1C#Cc1nn(C2CCC(O)CC2)c2ncnc(N)c12 (stereo not shown) | cell-free assay | – | – | 10 µM | remaining signal | 88%
CCCOc1ccc(OC)c(F)c1C(=O)c1ccc(C(=O)N[C@@H]2CNC[C@H]2NC(=O)c2ccc3[nH]ncc3c2)cc1 | enzyme activity | inhibitor | – | 10 µM | remaining activity | 90%
Oc1cccc(-c2nc(N3CCOCC3)c3oc4ncccc4c3n2)c1 | enzyme activity | inhibitor | – | 10 µM | remaining activity | 70%
c1ccc(N2CCN(Cc3nc4ccccc4[nH]3)CC2)nc1 | cell-free assay | – | competition with immobilised ligand | 1 µM | remaining binding | 93%
COc1cc(Nc2cnc(C#N)c(O[C@H](C)CN(C)C)n2)ncc1-c1cnn(C)c1 | enzyme activity | inhibitor | radiometric | 10 µM | remaining activity | 70%
Cc1[nH]c(/C=C2\C(=O)Nc3ccc(F)cc32)c(C)c1C(=O)N[C@H]1CCN(C(=O)N(C)C)C1 | enzyme activity | inhibitor | – | 1 µM | remaining activity | 105%
